# ChEMBL document CHEMBL1132970, “Synthesis of N-substituted 4-(4-hydroxyphenyl)piperidines, 4-(4-hydroxybenzyl)piperidines, and (+/-)-3-(4-hydroxyphenyl)pyrrolidines: selective antagonists at the 1A/2B NMDA receptor subtype” (J Med Chem, 2000)
# Tests used:
# [1] = molecular target: Glutamate NMDA receptor; Grin1/Grin2c (Rattus norvegicus, UniProt P35439+Q00961); assay: Inhibitory activity against Xenopus oocytes expressing rat N-Methyl-D-aspartate (NR1A/2C) Receptor subtype.; format: cell-based, Oocyte
# Method in brief: (§1)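 Electrophysiology on oocytes expressing each NMDA subunit combination. IC50 from curve fitting of concentration-inhibition data pooled from 1-7 separate experiments.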
# [2] = molecular target: Glutamate NMDA receptor; Grin1/Grin2a (Rattus norvegicus, UniProt P35439+Q00959); assay: Inhibitory activity against Xenopus oocytes expressing rat N-Methyl-D-aspartate (NR1A/2A) Receptor subtype.; format: cell-based, Oocyte; method in brief: as §1
# [3] = molecular target: Glutamate NMDA receptor; Grin1/Grin2b (Rattus norvegicus, UniProt P35439+Q00960); assay: Inhibitory activity against Xenopus oocytes expressing rat N-Methyl-D-aspartate (NR1A/2B) Receptor subtype.; format: cell-based, Oocyte; method in brief: as §1
# [4] = molecular target: T1, Adrenergic receptor alpha-1 (Rattus norvegicus, UniProt P15823+P23944+P43140); assay: Inhibition of [3H]prazosin binding at alpha-1 adrenergic receptor in rat brain cortical membranes.; format: cell membranes, Membrane
# T1 sequence (P15823 whole entry): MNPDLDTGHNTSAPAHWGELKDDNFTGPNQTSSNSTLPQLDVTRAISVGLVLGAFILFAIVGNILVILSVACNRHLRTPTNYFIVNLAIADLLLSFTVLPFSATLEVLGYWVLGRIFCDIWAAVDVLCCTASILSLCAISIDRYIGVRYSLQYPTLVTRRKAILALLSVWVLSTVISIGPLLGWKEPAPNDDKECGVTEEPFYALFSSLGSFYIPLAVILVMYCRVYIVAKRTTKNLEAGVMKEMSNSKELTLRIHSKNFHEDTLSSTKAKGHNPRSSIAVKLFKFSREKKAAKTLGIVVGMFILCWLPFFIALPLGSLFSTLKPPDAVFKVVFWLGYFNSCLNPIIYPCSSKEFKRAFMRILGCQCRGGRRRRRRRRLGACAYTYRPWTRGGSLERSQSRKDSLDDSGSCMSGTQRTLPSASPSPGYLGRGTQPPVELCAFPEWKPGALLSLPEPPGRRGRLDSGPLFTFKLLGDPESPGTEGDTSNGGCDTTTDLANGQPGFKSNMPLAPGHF
# T1 sequence (P23944 whole entry): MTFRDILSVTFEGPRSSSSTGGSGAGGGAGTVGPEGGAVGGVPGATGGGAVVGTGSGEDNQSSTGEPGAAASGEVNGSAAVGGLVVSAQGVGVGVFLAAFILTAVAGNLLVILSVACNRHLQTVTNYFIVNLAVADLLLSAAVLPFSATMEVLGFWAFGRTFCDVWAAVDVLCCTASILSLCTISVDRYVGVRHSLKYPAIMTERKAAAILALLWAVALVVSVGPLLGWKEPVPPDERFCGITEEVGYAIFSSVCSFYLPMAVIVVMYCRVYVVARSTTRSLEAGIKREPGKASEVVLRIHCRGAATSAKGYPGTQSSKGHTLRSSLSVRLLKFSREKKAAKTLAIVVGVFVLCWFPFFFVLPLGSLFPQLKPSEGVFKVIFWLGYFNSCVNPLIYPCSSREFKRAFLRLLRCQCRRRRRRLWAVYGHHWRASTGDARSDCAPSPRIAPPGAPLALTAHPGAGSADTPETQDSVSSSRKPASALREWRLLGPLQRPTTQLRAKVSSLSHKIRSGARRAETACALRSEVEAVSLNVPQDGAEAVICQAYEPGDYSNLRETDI
# T1 sequence (P43140 whole entry): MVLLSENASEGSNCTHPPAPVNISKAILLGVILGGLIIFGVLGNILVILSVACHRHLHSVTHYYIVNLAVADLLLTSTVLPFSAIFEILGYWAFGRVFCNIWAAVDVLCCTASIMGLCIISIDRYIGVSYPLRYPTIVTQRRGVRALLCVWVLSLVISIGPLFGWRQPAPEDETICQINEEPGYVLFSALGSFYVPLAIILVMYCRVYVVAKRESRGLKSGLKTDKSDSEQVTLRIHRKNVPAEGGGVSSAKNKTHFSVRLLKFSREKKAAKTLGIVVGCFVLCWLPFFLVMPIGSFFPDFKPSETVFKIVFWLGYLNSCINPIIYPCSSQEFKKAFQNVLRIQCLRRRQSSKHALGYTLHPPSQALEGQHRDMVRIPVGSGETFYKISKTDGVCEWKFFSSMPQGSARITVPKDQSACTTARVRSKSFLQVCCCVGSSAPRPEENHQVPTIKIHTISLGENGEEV
# Method in brief: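 Membranes from Sprague-Dawley rat cortex, sucrose/Tris homogenate washed three times. Assayed in 140 mM NaCl/5 mM MgCl2/50 mM Tris-HCl pH 7.4. 200 µg protein incubated with 0.8 nM [3H]prazosin; 10 µM phentolamine defined nonspecific binding. Nine concentrations in duplicate; IC50 from sigmoidal fit.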
# D(2) dopamine receptor = D(2) dopamine receptor (Rattus norvegicus, UniProt P61169); assay: Inhibition of [3H]-raclopride binding at Dopamine receptor D2 in rat brain membranes.; format: cell membranes
# Method in brief: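 Rat striatal membranes, washed in 50 mM Tris-HCl pH 7.4, assayed in 120 mM NaCl/5 mM KCl/50 mM Tris-HCl pH 7.4. 200 µg membrane protein with 3 nM [3H]raclopride; nonspecific binding with 300 µM sulpiride. Nine concentrations in duplicate; IC50 by sigmoidal curve fit.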
# Mus musculus = species on record: Mus musculus; assay: Effective dose for protection against MES seizures in mice; format: functional
# Method in brief: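 Male Swiss Webster mice (23-27 g, food and water ad libitum), compound given iv as 5 mg/mL solution in 0.2 M Tris. Seizure protection tested 2 min after dosing; corneal electroshock, rectangular pulses 50 mA, 60-75 Hz, 0.8 ms width, 0.2 s train. Seizure scored as tonic hind-limb extension. ED50 with 95% confidence limits; at least 24 animals per compound.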
# D(2) dopamine receptor, sequence (P61169 whole entry): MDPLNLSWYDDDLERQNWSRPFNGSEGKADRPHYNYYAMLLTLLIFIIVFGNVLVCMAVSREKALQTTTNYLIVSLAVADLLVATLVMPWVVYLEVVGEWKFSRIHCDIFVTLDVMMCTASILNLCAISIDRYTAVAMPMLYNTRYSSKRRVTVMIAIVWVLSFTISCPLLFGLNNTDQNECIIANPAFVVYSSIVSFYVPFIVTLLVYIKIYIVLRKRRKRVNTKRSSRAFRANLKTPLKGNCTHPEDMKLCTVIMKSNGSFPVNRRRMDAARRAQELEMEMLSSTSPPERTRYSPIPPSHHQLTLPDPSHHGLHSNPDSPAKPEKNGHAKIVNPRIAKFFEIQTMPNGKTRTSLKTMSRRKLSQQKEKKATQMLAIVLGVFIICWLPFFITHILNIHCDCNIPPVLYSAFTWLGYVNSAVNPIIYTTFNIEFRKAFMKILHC
# Glutamate NMDA receptor; Grin1/Grin2c, sequence (Q00961 whole entry, other chains not shown): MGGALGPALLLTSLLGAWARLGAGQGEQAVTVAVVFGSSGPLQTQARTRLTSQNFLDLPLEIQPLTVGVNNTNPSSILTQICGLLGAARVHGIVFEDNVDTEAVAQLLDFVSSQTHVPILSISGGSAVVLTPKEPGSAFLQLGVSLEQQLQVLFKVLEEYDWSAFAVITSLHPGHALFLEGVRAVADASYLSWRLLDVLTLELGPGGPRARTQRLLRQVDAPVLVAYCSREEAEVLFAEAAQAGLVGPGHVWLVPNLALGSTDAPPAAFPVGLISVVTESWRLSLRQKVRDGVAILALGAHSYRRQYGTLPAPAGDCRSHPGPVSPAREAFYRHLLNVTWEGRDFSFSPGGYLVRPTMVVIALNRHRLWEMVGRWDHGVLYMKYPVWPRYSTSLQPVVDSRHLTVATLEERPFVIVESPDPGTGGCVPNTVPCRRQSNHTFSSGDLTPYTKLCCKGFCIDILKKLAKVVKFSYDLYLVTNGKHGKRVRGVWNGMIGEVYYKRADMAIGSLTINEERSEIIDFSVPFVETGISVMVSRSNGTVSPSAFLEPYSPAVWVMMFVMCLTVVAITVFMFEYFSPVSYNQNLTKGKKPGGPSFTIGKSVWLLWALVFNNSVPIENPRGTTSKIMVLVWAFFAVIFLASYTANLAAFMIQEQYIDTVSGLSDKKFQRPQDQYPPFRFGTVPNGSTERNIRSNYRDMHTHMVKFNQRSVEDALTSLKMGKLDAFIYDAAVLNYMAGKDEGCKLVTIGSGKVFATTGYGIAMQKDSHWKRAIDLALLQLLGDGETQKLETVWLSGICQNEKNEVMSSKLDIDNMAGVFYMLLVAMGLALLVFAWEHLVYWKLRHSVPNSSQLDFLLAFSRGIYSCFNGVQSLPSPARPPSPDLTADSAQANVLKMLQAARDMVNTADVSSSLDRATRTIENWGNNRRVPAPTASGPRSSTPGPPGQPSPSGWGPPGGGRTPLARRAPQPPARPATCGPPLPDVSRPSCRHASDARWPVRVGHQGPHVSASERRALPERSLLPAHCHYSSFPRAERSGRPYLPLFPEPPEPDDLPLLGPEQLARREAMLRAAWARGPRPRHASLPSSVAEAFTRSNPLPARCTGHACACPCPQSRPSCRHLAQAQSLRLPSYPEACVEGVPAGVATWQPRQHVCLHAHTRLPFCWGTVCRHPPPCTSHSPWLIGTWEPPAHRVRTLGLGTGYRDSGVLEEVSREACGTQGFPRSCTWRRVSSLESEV
# Glutamate NMDA receptor; Grin1/Grin2a, sequence (Q00959 whole entry, other chains not shown): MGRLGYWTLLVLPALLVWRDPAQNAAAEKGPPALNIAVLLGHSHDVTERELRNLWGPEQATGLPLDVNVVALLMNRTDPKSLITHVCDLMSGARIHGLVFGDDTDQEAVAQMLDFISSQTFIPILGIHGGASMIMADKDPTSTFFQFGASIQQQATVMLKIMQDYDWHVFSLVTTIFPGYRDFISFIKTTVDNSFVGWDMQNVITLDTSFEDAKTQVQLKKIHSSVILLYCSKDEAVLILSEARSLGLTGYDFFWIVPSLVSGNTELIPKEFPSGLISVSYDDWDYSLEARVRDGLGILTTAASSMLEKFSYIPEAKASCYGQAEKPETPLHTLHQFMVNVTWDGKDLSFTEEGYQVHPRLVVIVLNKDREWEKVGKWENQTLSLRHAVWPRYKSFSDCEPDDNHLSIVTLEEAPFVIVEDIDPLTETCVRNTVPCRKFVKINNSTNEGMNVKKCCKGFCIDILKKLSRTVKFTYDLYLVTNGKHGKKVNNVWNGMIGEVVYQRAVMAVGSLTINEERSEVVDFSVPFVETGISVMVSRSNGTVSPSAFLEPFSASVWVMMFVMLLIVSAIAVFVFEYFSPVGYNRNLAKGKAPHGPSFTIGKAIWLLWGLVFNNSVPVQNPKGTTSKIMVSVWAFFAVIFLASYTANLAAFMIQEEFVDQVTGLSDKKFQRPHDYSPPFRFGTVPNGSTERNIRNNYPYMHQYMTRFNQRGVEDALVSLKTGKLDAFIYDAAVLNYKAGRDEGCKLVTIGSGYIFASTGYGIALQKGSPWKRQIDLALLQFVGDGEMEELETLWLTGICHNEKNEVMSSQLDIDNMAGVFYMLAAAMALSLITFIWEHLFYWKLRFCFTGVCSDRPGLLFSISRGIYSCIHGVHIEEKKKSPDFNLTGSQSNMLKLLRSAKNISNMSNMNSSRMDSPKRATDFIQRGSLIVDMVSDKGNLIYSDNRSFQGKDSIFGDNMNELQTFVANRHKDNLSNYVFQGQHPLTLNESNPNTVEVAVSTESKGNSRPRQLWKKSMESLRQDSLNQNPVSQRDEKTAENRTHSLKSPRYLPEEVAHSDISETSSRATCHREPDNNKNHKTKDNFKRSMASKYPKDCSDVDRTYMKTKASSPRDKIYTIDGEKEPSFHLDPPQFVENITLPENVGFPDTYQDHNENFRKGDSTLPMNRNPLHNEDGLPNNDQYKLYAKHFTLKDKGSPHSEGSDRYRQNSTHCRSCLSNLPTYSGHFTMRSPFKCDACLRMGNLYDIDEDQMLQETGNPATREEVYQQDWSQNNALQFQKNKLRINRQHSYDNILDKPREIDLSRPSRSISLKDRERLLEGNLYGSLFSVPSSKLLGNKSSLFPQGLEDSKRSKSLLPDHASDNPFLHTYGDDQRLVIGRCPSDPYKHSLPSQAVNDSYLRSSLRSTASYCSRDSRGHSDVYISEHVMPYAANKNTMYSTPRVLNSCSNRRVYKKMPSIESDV
# Glutamate NMDA receptor; Grin1/Grin2b, sequence (Q00960 whole entry, other chains not shown): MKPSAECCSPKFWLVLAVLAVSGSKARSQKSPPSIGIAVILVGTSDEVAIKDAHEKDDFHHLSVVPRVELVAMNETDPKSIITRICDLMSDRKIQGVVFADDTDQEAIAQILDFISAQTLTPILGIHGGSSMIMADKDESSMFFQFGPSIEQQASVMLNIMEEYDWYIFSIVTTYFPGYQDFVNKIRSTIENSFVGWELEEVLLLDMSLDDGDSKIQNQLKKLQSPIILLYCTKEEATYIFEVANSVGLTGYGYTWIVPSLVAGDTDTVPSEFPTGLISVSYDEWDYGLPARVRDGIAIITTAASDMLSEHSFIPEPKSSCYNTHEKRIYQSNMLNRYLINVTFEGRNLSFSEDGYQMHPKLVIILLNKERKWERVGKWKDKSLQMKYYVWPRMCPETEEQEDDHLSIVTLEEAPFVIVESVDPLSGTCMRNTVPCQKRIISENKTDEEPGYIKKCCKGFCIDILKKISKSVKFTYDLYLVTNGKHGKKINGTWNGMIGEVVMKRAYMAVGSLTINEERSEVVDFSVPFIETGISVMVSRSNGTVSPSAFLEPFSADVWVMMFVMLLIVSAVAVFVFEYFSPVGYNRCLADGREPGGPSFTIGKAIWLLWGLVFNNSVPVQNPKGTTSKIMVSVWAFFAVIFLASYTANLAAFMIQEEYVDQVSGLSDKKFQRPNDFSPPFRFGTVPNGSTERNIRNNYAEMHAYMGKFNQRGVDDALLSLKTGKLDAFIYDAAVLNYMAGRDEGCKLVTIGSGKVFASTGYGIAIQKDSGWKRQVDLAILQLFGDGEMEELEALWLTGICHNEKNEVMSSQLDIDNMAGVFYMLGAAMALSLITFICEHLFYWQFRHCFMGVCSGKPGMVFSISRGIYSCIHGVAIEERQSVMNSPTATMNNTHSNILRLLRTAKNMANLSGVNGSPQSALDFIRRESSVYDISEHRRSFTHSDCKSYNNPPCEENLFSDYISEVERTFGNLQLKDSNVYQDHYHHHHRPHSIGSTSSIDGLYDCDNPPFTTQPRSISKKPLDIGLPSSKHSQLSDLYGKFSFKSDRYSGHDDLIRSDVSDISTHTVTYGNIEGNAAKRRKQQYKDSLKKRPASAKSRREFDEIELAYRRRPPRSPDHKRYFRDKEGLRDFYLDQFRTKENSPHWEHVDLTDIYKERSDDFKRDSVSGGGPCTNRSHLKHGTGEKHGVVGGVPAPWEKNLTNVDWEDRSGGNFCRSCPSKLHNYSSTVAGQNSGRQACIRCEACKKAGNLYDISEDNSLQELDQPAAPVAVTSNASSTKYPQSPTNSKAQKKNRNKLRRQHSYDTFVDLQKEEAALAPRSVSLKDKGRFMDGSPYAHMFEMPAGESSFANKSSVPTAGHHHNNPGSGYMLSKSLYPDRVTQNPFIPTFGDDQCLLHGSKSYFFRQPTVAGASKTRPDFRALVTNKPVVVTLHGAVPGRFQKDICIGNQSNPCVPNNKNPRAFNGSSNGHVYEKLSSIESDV
SMILES,IC50 [1] [µM],IC50 [2] [µM],IC50 [3] [nM],IC50 [4] [µM],IC50 (D(2) dopamine receptor) [µM],ED50 (Mus musculus) [mg/kg]
Oc1ccc(C2CCN(CCOCc3ccccc3)CC2)cc1,> 100,59,19,,,
CCCCN1CCC(c2ccc(O)cc2)CC1,> 100,> 100,61000,,,
Oc1ccc(CC2CCN(CCCCc3ccccc3)CC2)cc1,> 100,> 100,71,,,
Oc1ccc(C2=CCN(CCCCc3ccccc3)CC2)cc1,> 100,> 100,11,,,
Oc1ccc(C2(O)CCN(CCCCc3ccccc3)CC2)cc1,> 100,62,12,2.2,22,2.3
Oc1ccc(CC2CCN(CCCc3ccccc3)CC2)cc1,> 100,> 100,59,,,
Oc1ccc(C2CCN(CC(O)CCc3ccccc3)CC2)cc1 (stereo not drawn),> 100,> 100,19,1.4,5.9,0.46
Oc1ccc(C2(O)CCN(CC(O)CCc3ccccc3)CC2)cc1 (stereo not drawn),> 100,,26,14,105,5.7
c1ccc(CCCCN2CCC(c3ccccc3)CC2)cc1,> 100,> 100,2200,,,
Oc1ccc(CC2CCN(CCC#Cc3ccccc3)CC2)cc1,> 100,> 100,800,,,
Oc1ccc(CC2CCN(CC#Cc3ccccc3)CC2)cc1,> 100,> 100,180,,,

# Second part, led by results:
IC50 [1] [µM],IC50 [2] [µM],IC50 [3] [nM],IC50 [4] [µM],IC50 (D(2) dopamine receptor) [µM],SMILES,ED50 (Mus musculus) [mg/kg]
> 100,> 100,22,0.54,1.2,Br.Oc1ccc(C2CCN(CCCCc3ccccc3)CC2)cc1,0.23
> 100,> 100,> 100000,1.7,0.41,COc1ccc(C2CCN(CCCCc3ccccc3)CC2)cc1.Cl,0.56
> 100,> 100,75,,,Oc1ccc(C2CCN(CCCCCc3ccccc3)CC2)cc1,
> 100,51,74,,,Oc1ccc(C2CCN(CCCc3ccccc3)CC2)cc1,
> 100,43,230,,,Oc1ccc(CCCCN2CCC(c3ccccc3)CC2)cc1,
> 100,41,17,,,Oc1ccc(C2CCN(CCCCCc3ccccc3)C2)cc1 (stereo not drawn),
> 100,52,130,,,Oc1ccc(C2CCN(CCCCc3ccccc3)C2)cc1 (stereo not drawn),
